Laboratory results taken from ChEMBL document CHEMBL5325460, “Versatile anti-infective properties of pyrido- and dihydropyrido[2,3-d]pyrimidine-based compounds” (Bioorg Med Chem, 2023).

Tests used:
[1] = biological target: Human immunodeficiency virus type 1 reverse transcriptase (Human immunodeficiency virus 1, UniProt Q72547); assay: Inhibition of wild type HIV-1 reverse transcriptase RNase-associated RNase H activity using RNA/DNA template-primer as substrate
How it was run: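 RNase H activity of wild-type RT, run independently of RDDP, with RDS1759 as positive control. Assays in triplicate; IC50 reported ± error.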

Leishmania major [2] = assay: Antileishmanial activity against Leishmania major promastigotes assessed as parasite growth inhibition measured after 72 hrs by MTT based ELISA reader analysis
Toxoplasma gondii = assay: Antiparasitic activity against Toxoplasma gondii RH tachyzoites infected in African green monkey Vero cells assessed as parasitic growth inhibition incubated for 72 hrs by inverted microscopic analysis; type: functional, organism-based
How it was run: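 RH-strain tachyzoites grown on Vero host cells in RPMI 1640 with 10% FBS and exposed to a range of concentrations, with atovaquone as positive control. Infected cells counted under an inverted microscope; inhibition % = (1 − infected treated / infected control) × 100. IC50 from concentration–response curves at 72 h; means of at least three independent experiments.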

[3] = Selectivity index, ratio of CC50 for cytotoxicity against African green monkey Vero cells to IC50 for antiparasitic activity against Toxoplasma gondii RH tachyzoites infected in African monkey Vero cells; type: toxicity, cell-based; conditions: read-out: Ratio CC50/IC50
How it was run: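 SI = Vero CC50 (3-day MTT, 540 nm read) divided by T. gondii RH IC50 (Vero host cells, microscopic count of infected cells); both values from concentration–response curves at 72 h.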

Leishmania major [4] = assay: Antileishmanial activity against Leishmania major amastigotes infected in mouse macrophages assessed as parasite growth inhibition measured after 72 hrs by MTT based ELISA reader analysis; type: functional, organism-based; conditions: Macrophage
How it was run: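 L. major promastigotes from a patient isolate; amastigotes from infected BALB/c mice, grown inside mouse macrophages. Viable parasites read by MTT absorbance at 570 nm.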

[5] = Cytotoxicity against African green monkey Vero cells assessed as reduction in cell viability measured after 3 days by MTT assay; type: toxicity, cell-based; conditions: chlorocebus sabaeus, time 3 day
How it was run: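 Vero cells held 3 days with graded doses in RPMI 1640 with 5% FBS. Viability read by MTT colorimetry at 540 nm. CC50 from concentration–response curves against untreated controls; means of at least three independent experiments.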

Row | SMILES | IC50 [1] [µM] | IC50 (Leishmania major [2]) [µM] | IC50 (Toxoplasma gondii) [µM] | selectivity ratio [3] | IC50 (Leishmania major [4]) [µM] | CC50 at 72 h [5] [µM]
1 | COc1ccc(C2C3=C(Nc4[nH]c(=O)[nH]c(=O)c42)c2ccccc2C3=O)cc1OC (stereo not drawn) | 20.3 | > 31 | 7.31 | 1.1 | 6.94 | 8.03
2 | COc1ccc(-c2c3c(nc4[nH]c(=O)[nH]c(=O)c24)-c2ccccc2C3=O)cc1OC | – | 29.4 | 1.12 | 0.78 | 6.73 | 0.87
3 | COc1cc(C2C3=C(Nc4[nH]c(=O)[nH]c(=O)c42)c2ccccc2C3=O)cc(Br)c1OC (stereo not drawn) | – | > 25.9 | 0.73 | 0.69 | 16.4 | 0.5
4 | COc1cc(-c2c3c(nc4[nH]c(=O)[nH]c(=O)c24)-c2ccccc2C3=O)cc(Br)c1OC | – | 26 | 1.87 | 1.24 | 16.2 | 2.31
5 | CCOC(=O)C(=O)CC(=O)/C=C/c1cccn1Cc1ccccc1Cl | 8.7 | – | – | – | – | –
6 | COc1cc(C2C3=C(Nc4[nH]c(=O)[nH]c(=O)c42)c2ccccc2C3=O)cc(OC)c1OC (stereo not drawn) | 21.5 | > 28.8 | 2.77 | 0.76 | 21.2 | 2.1
7 | COc1cc(C2C3=C(Nc4[nH]c(=O)[nH]c(=O)c42)c2ccccc2C3=O)cc(I)c1OC (stereo not drawn) | – | > 23.6 | 0.47 | 0.89 | 14 | 0.42
8 | O=C1C2=C(Nc3[nH]c(=O)[nH]c(=O)c3C2c2cccc(Br)c2)c2ccccc21 (stereo not drawn) | – | 11.6 | 11.4 | 1.42 | 36.5 | 16.1
9 | COc1cc(C2C3=C(Nc4[nH]c(=O)[nH]c(=O)c42)c2ccccc2C3=O)cc(OC)c1O (stereo not drawn) | 17.1 | 31.7 | 11 | 0.55 | 21.2 | 6.08
10 | COc1ccc(C2C3=C(Nc4[nH]c(=O)[nH]c(=O)c42)c2ccccc2C3=O)cc1F (stereo not drawn) | – | 7.16 | 9.71 | 0.74 | 16.9 | 7.16
11 | COc1cc(-c2c3c(nc4[nH]c(=O)[nH]c(=O)c24)-c2ccccc2C3=O)cc(OC)c1OC | – | > 29 | 2.09 | 0.97 | 5.8 | 2.02
12 | COc1cc(C2C3=C(Nc4[nH]c(=O)[nH]c(=O)c42)c2ccccc2C3=O)cc(Cl)c1OC (stereo not drawn) | – | > 28.6 | 0.41 | 0.73 | 6.17 | 0.3
13 | O=C1C2=C(Nc3[nH]c(=O)[nH]c(=O)c3C2c2cccc(O)c2)c2ccccc21 (stereo not drawn) | 93.4 | > 34.8 | 23.7 | 0.4 | 27 | 9.46
14 | COc1ccc(C2C3=C(Nc4[nH]c(=O)[nH]c(=O)c42)c2ccccc2C3=O)cc1Br (stereo not drawn) | – | > 27.6 | 1.81 | 0.96 | 1.9 | 1.73
15 | COc1cc(-c2c3c(nc4[nH]c(=O)[nH]c(=O)c24)-c2ccccc2C3=O)cc(Cl)c1OC | – | 28.2 | 0.69 | 1.23 | 18.6 | 0.85
16 | COc1ccc(-c2c3c(nc4[nH]c(=O)[nH]c(=O)c24)-c2ccccc2C3=O)cc1F | – | 6.68 | 9.25 | 0.44 | 15.7 | 4.11
17 | COc1ccc(C2C3=C(Nc4[nH]c(=O)[nH]c(=O)c42)c2ccccc2C3=O)cc1O (stereo not drawn) | > 100 | > 32.1 | 11.4 | 0.79 | 21.3 | 8.99
18 | COc1ccc(-c2c3c(nc4[nH]c(=O)[nH]c(=O)c24)-c2ccccc2C3=O)cc1Br | – | 25.1 | 11.8 | 0.91 | 35.8 | 9.55
19 | COc1ccc(C2C3=C(Nc4[nH]c(=O)[nH]c(=O)c42)c2ccccc2C3=O)cc1C (stereo not drawn) | – | > 32.3 | 9.81 | 0.3 | 22.2 | 2.89
20 | O=C1C2=C(Nc3[nH]c(=O)[nH]c(=O)c3C2c2ccc(O)c(O)c2)c2ccccc21 (stereo not drawn) | 11.2 | > 33.3 | 9.99 | 0.7 | > 33.3 | 7.03
21 | COc1cc(C2C3=C(Nc4[nH]c(=O)[nH]c(=O)c42)c2ccccc2C3=O)ccc1O (stereo not drawn) | > 100 | 35.4 | 8.35 | 0.74 | 21.3 | 6.16
22 | O=C1C2=C(Nc3[nH]c(=O)[nH]c(=O)c3C2c2ccc(O)cc2)c2ccccc21 (stereo not drawn) | > 100 | > 34.8 | 20 | 0.2 | 22 | 3.95
23 | COc1cc(-c2c3c(nc4[nH]c(=O)[nH]c(=O)c24)-c2ccccc2C3=O)cc(I)c1OC | – | 23 | 2.47 | 0.9 | 15.4 | 2.22
24 | C[C@@H]1[C@H](O)[C@@H](C)/C=C/C=C/C=C/C=C/C=C/C=C/C=C/[C@H](O[C@@H]2O[C@H](C)[C@@H](O)[C@H](N)[C@@H]2O)C[C@@H]2O[C@](O)(C[C@@H](O)C[C@@H](O)[C@H](O)CC[C@@H](O)C[C@@H](O)CC(=O)O[C@H]1C)C[C@H](O)[C@H]2C(=O)O [AMPHOTERICIN B] | – | 0.83 | – | – | – | –
25 | O=C1C(O)=C([C@H]2CC[C@H](c3ccc(Cl)cc3)CC2)C(=O)c2ccccc21 [ATOVAQUONE] | – | – | 0.07 | 136 | – | 9.5
